Measured values reported in ChEMBL document CHEMBL1122665, “Synthesis of thyrotropin-releasing hormone analogues. 1. Complete dissociation of central nervous system effects from thyrotropin-releasing activity” (1984).
Non-standard residues stand in square brackets, D forms with d. Residues, ends and D or L forms follow the SMILES beside them. *: point of attachment. Cha = N[C@@H](CC1CCCCC1)C(=O)O; pGlu = O=C1CC[C@@H](C(=O)O)N1; Nle = CCCC[C@H](N)C(=O)O; Nva = CCC[C@H](N)C(=O)O; Abu = CC[C@H](N)C(=O)O; tBu = CC(C)(C)*

Key:
Rattus norvegicus [1] = assay: Evaluated for hormonal (TSH) releasing activity in adult male albino rats after single intraperitoneal injection using radioimmunoassay; np-significant activity but not parallel TSH response to the lower and upper doses used; type: functional, organism-based
Summary of the method: (§1)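 Two-point assay in adult male albino rats: single ip injection at 1 and 10 μg. Blood drawn 15 min post-injection. Serum TSH measured by radioimmunoassay (NIAMDD rat TSH-RIA system). Relative potency expressed in percent, with synthetic TRH reference set at 100%.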

Rattus norvegicus [2] = assay: Inhibition of haloperidol catalepsy by less than 50% in a dose of 80 mg/kg, iv in adult male Wistar rats; type: functional
[3] = Evaluated for hormonal (TSH) releasing activity in adult male albino rats after single intraperitoneal injection using radioimmunoassay; type: functional; summary of the method: as §1
Rattus norvegicus [4] = assay: Anticataleptic effect at effective dose after intravenous administration in adult male Wistar rats; type: functional
Summary of the method: (§2)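 Haloperidol catalepsy induced in adult male Wistar rats by 4 mg/kg ip. Analogues given iv at 5 to 80 mg/kg, 2 h after haloperidol. Read-out is inhibition of catalepsy, taken as a measure of dopaminergic stimulation. Synthetic TRH served as reference standard.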

Rattus norvegicus [5] = assay: Evaluated for hormonal (TSH) releasing activity in adult male albino rats after single intraperitoneal injection using radioimmunoassay; np -significant but not parallel TSH response to the lower and upper doses used; type: functional, organism-based; summary of the method: as §1
Rattus norvegicus [6] = assay: Evaluated for hormonal (TSH) releasing activity in adult male albino rats after single intraperitoneal injection using radioimmunoassay; np- significant activity but not parallel TSH response to the lower and upper doses used; type: functional, organism-based; summary of the method: as §1
Rattus norvegicus [7] = assay: Anticataleptic effect at effective dose after intravenous administration in adult male Wistar rats.; type: functional; summary of the method: as §2
[8] = Rattus norvegicus, iv, read-out: ED50

Row | SMILES | inhibition in vivo at 80 mg/kg (Rattus norvegicus [2]) [%] | Activity [3] [%] | ED50 (Rattus norvegicus [4]; [8]) [mg/kg] | further results
1 | CC(C)C[C@@H](NC(=O)[C@H]1CCC(=O)N1)C(=O)N1CCCC1 | 20 |  |  | Activity (Rattus norvegicus [1]): Significant but not parallel
2 | CCNC(=O)[C@H]1CCCN1C(=O)[C@@H](CC(C)C)NC(=O)[C@H]1CCC(=O)N1 |  | 0 | 56.6 | 
3 | CC(C)C[C@@H](NC(=O)[C@H]1CCC(=O)N1)C(=O)N1CCC[C@@H]1C(=O)NCCN(C)C | 10 | 0 |  | 
4 | CC(C)C[C@H](NC(=O)[C@@H]1CCC(=O)N1)C(=O)N1CCC[C@H]1C(N)=O [listing 1 of 2 here] |  | 2.7 |  | ED50 (Rattus norvegicus [4]): 40 mg/kg
5 | NC(=O)[C@@H]1CCCN1C(=O)[C@@H]1CCCN1C(=O)[C@@H]1CCC(=O)N1 |  |  | 80 | 
6 | CC(C)C[C@H](NC(=O)[C@@H]1CCC(=O)N1)C(=O)N1CCC[C@H]1C(N)=O [listing 2 of 2 here] |  | 0 | 70 | 
7 | CCCCCCCC[C@H](NC(=O)[C@@H]1CCC(=O)N1)C(=O)N1CCC[C@H]1C(N)=O | 0 |  |  | Activity (Rattus norvegicus [5]): Significant but not parallel
8 | CC(C)C[C@H](NC(=O)[C@@H]1CCC(=O)N1)C(=O)N1CCC[C@@H]1C(N)=O |  | 0 | > 80 | 
9 | CC(C)C[C@@H](NC(=O)[C@@H]1CCC(=O)N1)C(=O)N1CCC[C@H]1C(N)=O |  | 0 | > 80 | 
10 | COC(=O)[C@H]1CCCN1C(=O)[C@@H](CC(C)C)NC(=O)[C@H]1CCC(=O)N1 | 0 | 0 |  | 
11 | CC(C)C[C@@H](NC(=O)[C@H]1CCC(=O)N1)C(=O)N1CCC[C@@H]1C(=O)O | 0 | 0.1 |  | 
12 | CCCCCCCCCCNC(=O)[C@H]1CCCN1C(=O)[C@@H](CC(C)C)NC(=O)[C@H]1CCC(=O)N1 | 10 | 0 |  | 
13 | NC(=O)[C@@H]1CCCN1C(=O)[C@@H]1CCCN1C(=O)[C@H]1CCC(=O)N1 |  |  |  | Activity (Rattus norvegicus [6]): Significant but not parallel
14 | C[C@H](NC(=O)[C@@H]1CCC(=O)N1)C(=O)N1CCC[C@H]1C(N)=O ([pGlu]-Ala-Pro-NH2) | 0 | 0 |  | 
15 | NC(=O)[C@@H]1CCCN1C(=O)CNC(=O)[C@@H]1CCC(=O)N1 ([pGlu]-Gly-Pro-NH2) | 10 | 0 |  | 
16 | CC[C@H](C)[C@H](NC(=O)[C@@H]1CCC(=O)N1)C(=O)N1CCC[C@H]1C(N)=O ([pGlu]-Ile-Pro-NH2) | 10 | 0.2 |  | 
17 | CSCC[C@H](NC(=O)[C@@H]1CCC(=O)N1)C(=O)N1CCC[C@H]1C(N)=O ([pGlu]-Met-Pro-NH2) | 40 | 1 |  | 
18 | NC(=O)[C@@H]1CCCN1C(=O)[C@H](Cc1ccccc1)NC(=O)[C@@H]1CCC(=O)N1 ([pGlu]-Phe-Pro-NH2) | 40 |  |  | 
19 | CC(C)(C)OC[C@H](NC(=O)[C@@H]1CCC(=O)N1)C(=O)N1CCC[C@H]1C(N)=O ([pGlu]-Ser(tBu)-Pro-NH2) | 0 | 0.2 |  | 
20 | C[C@@H](O)[C@H](NC(=O)[C@@H]1CCC(=O)N1)C(=O)N1CCC[C@H]1C(N)=O ([pGlu]-Thr-Pro-NH2) |  | 25.7 | 80 | 
21 | CC(C)[C@H](NC(=O)[C@@H]1CCC(=O)N1)C(=O)N1CCC[C@H]1C(N)=O ([pGlu]-Val-Pro-NH2) |  | 3.1 | > 80 | 
22 | CC[C@H](NC(=O)[C@@H]1CCC(=O)N1)C(=O)N1CCC[C@H]1C(N)=O ([pGlu]-[Abu]-Pro-NH2) |  | 0 | ≥ 80 | 
23 | NC(=O)[C@@H]1CCCN1C(=O)[C@H](CC1CCCCC1)NC(=O)[C@@H]1CCC(=O)N1 ([pGlu]-[Cha]-Pro-NH2) | 20 | 45.6 |  | 
24 | CCCC[C@H](NC(=O)[C@@H]1CCC(=O)N1)C(=O)N1CCC[C@H]1C(N)=O ([pGlu]-[Nle]-Pro-NH2) |  | 3.8 | 16.8 | 
25 | CCC[C@H](NC(=O)[C@@H]1CCC(=O)N1)C(=O)N1CCC[C@H]1C(N)=O ([pGlu]-[Nva]-Pro-NH2) |  | 0 | 11.4 | 
26 | NC(=O)[C@@H]1CCCN1C(=O)[C@H](Cc1c[nH]cn1)NC(=O)[C@@H]1CCC(=O)N1 [PROTIRELIN] | 40 | 100 |  | ED50 (Rattus norvegicus [7]): 113 mg/kg
